Data set [1] relates to Fibroblast. Nature of the data set: Upregulation of NAGLU protein expression in Sanfilippo-B patient derived human fibroblast cells at 20 uM incubated for 24 hrs by western blot analysis. The data set is classed as functional, cell-based. Put shortly: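 Sanfilippo B patient fibroblasts in DMEM, 10% FBS, treated 24 h with 20 μM compound. Lysates (50 μg per lane) blotted with anti-NAGLU antibody and HRP secondary with ECL detection; blots re-probed for β-actin as loading control.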
In general terms: Immunoblotting shows a protein as a band on a membrane.

The test system of data set [2] is Fibroblast. Nature of the data set: Inhibition of lysosomal defects in MPS-1 patient derived human fibroblast cells assessed as reduction in accumulation of enlarged LAMP1-positive lysosomal structures within the cytoplasm at 20 uM incubated for 48 hrs by LAMP1 staining based indirect immunofluorescence assay. Type of data set: functional, cell-based. Put shortly:
(§1)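 HDFa, MPS IIIA, MPS IIIB and MPS I patient fibroblasts in DMEM, 10% FBS, grown 48 h on coverslips with 20 μM compound. Double immunostained for HS (10E4) and Lamp1 with DAPI, confocal imaging. Mean fluorescence intensity expressed relative to untreated cells (d-enantiomers: percent positive cells), 50 random cells from three experiments.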

Data set [3] concerns Fibroblast. In words: Inhibition of heparan sulfate accumulation on cell membrane in MPS-1 patient derived human fibroblast cells at 40 uM incubated for 48 hrs by indirect immunofluorescence staining analysis. The data set is classed as functional, cell-based. Put shortly: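 MPS I patient fibroblasts grown on coverslips with 40 μM compound for 48 h. Immunostained for HS (10E4) and Lamp1 with DAPI, imaged by confocal microscopy. Mean fluorescence intensity expressed relative to untreated cells, 50 random cells from three independent experiments.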

Data set [4] deals with SK-N-BE(2). Nature of the data set: Inhibition of lysosomal defects in NAGLU-silenced human SK-NBE cell clones assessed as reduction in accumulation of enlarged LAMP1-positive lysosomal structures within the cytoplasm at 20 uM incubated for 48 hrs by LAMP1 staining based indirect immunofluorescence assay. Type of data set: functional. Put shortly: (§2)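 Control and NAGLU-silenced SK-NBE clones grown on coverslips with 20 μM compound for 48 h. Fixed in 3.7% formaldehyde, permeabilized with saponin/BSA buffer, stained with anti-Lamp1 or anti-HS 10E4 for 1 h, then Alexa secondaries. Confocal imaging with 63× objective. Scored as percent cells with enlarged Lamp1 structures or membrane HS, plus mean fluorescence intensity, over 50 random cells from three experiments.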

Data set [5] concerns HeLa. Nature of the data set: Downregulation of EXT1 protein expression in human HeLa cells at 20 uM incubated for 24 hrs by western blot analysis. The data set is classed as functional, cell-based.
In data set [6] the test system is SK-N-BE(2). In words: Upregulation of NAGLU protein expression in human SK-NBE cells at 20 uM incubated for 24 hrs by western blot analysis. The data set is classed as functional, cell-based. Put shortly:
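Western blot of control SK-NBE clone and NAGLU-shRNA SK-NBE clone (RPMI, 10% FBS, puromycin 0.7 μg/mL) after 24 h at 20 μM. Lysis, Bradford assay, 50 μg per lane, nitrocellulose transfer, anti-NAGLU antibody overnight at 4 °C, HRP secondary and ECL. GAPDH re-probe for loading.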

Data set [7] addresses T1, Alpha-N-acetylglucosaminidase (Homo sapiens) (UniProt P54802).
T1 sequence (whole entry): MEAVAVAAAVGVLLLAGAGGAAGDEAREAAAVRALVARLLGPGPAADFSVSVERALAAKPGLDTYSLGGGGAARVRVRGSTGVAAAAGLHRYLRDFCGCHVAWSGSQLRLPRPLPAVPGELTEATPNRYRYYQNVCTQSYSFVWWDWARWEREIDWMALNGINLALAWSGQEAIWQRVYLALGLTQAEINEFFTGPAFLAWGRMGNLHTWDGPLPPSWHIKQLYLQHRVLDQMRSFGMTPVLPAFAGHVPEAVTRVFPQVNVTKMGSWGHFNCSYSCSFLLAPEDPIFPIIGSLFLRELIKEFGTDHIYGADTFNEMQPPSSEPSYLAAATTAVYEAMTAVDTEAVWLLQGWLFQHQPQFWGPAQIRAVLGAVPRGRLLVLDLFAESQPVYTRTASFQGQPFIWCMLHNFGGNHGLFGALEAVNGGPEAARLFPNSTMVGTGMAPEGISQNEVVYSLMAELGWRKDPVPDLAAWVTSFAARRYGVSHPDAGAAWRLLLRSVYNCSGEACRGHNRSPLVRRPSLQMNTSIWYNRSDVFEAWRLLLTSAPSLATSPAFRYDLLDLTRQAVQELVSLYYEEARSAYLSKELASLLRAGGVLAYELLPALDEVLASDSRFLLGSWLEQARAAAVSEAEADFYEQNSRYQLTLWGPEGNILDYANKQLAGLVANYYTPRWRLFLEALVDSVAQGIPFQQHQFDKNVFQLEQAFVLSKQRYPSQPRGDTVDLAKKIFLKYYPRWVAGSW
Nature of the data set: Inhibition of NAGLU in human HDFa cells using 4-methylumbelliferyl-N-acetyl-alpha-D-glucosaminide as substrate upto 1 mM by fluorescence based analysis. Type of data set: cell-based. Put shortly: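 HDFa fibroblast lysate (freeze–thaw, Lowry protein) incubated 2 h with 4-methylumbelliferyl-N-acetyl-α-D-glucosaminide (2 mM substrate solution) in Na-acetate buffer pH 4.5, compound added to the reaction up to 1 mM. Fluorogenic hydrolysis normalized per mg protein per hour.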

The subject of data set [8] is Fibroblast. Nature of the data set: Inhibition of lysosomal defects in Sanfilippo-B patient derived human fibroblast cells assessed as reduction in accumulation of enlarged LAMP1-positive lysosomal structures within the cytoplasm at 20 uM incubated for 48 hrs by LAMP1 staining based indirect immunofluorescence assay. The data set is classed as functional, cell-based. In short, it runs like this: as §1

In data set [9] the test system is HeLa. Nature of the data set: Inhibition of heparan sulfate accumulation on cell membrane in human HeLa cells at 20 uM incubated for 48 hrs by indirect immunofluorescence staining analysis. Type of data set: functional, cell-based. Put shortly:
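HeLa cells grown 48 h with compound, then immunostained with anti-HS antibody 10E4 to gauge membrane HS.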

For data set [10], the system named is SK-N-BE(2). Nature of the data set: Inhibition of heparan sulfate accumulation on cell membrane in NAGLU-silenced human SK-NBE cells clone at 20 uM incubated for 48 hrs by indirect immunofluorescence staining analysis. The data set is classed as functional, cell-based. Put shortly: as §2
Data set [11] concerns Fibroblast. Nature of the data set: Effect on heparan sulfate changes in human fibroblast cells at 20 uM incubated for 48 hrs by indirect immunofluorescence staining analysis. Type of data set: functional, cell-based. Put shortly:
as §1

The subject of data set [12] is Alpha-N-acetylglucosaminidase (Homo sapiens), P54802 [UNDEFINED MUTATION]. Nature of the data set: Stabilization of mutated NAGLU in Sanfilippo-B patient derived human fibroblast cells assessed as increase in NAGLU activity using 4-methylumbelliferyl-N-acetyl-alpha-D-glucosaminide as substrate at 20 uM cells pretreated for 2 hrs with substrate followed by compound addition by fluorescence based analysis relative to control. Type of data set: cell-based. Put shortly: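 Pellets of 5 × 10^5 MPS IIIB or HDFa fibroblasts lysed by 10 freeze–thaw cycles and clarified at 4 °C; protein by Lowry. Lysate incubated 2 h with 2 mM 4-methylumbelliferyl-N-acetyl-α-D-glucosaminide stock in 0.2 M Na-acetate pH 4.5, compound added at 20 μM. Activity normalized to protein, expressed as nmol substrate hydrolysed per h per mg.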

The test system of a further data set is IB3-1. In words: Antiproliferative activity against human IB3-1 cells upto 100 uM. The data set is classed as toxicity, cell-based. To be noted: ib3-1, 100 µM.

SMILES strings stand for the structures. The source made the active and inactive calls. The rule behind the calls is not given here.

For the compound `CCCCN1C[C@@H](O)[C@H](O)[C@@H](O)[C@@H]1CO.Cl`, the result in the data set with Fibroblast [1] and in the data set on SK-N-BE(2) [6] was Active. In addition, the inhibition result (with Fibroblast [2]; in [7]) was “inactive” throughout. Also, the inhibition result in the data set with Fibroblast [3], with SK-N-BE(2) [4], with HeLa [5], in the data set with Fibroblast [8], in the data set with HeLa [9] and in the data set with SK-N-BE(2) [10] was “Active” each time. Moreover, the result in the data set with Fibroblast [11] was inactive. Moreover, the fold change (FC) in [12] stood at 20. Also, the Activity entry in the data set with IB3-1 is “Non-Toxic”.

Consider `Cl.OC[C@@H]1NC[C@@H](O)[C@H](O)[C@H]1O`, for which the result in the data set on Fibroblast [1] and in the data set on SK-N-BE(2) [6] was Active. Further, the inhibition entry (in the data set with Fibroblast [2]; in [7]) was “inactive” each time. Further, the inhibition entry in the data set with Fibroblast [3], in the data set on SK-N-BE(2) [4], with HeLa [5], with Fibroblast [8], with HeLa [9] and in the data set on SK-N-BE(2) [10] was “Active” throughout. For the same compound, the result in the data set with Fibroblast [11] was inactive. For the same compound, in the data set with IB3-1, the Activity entry is “Non-Toxic”.

`Cl.OC[C@H]1[C@H](O)[C@@H](O)[C@H](O)CN1CCCCCOCC12CC3CC(CC(C3)C1)C2`: the outcome in the data set on Fibroblast [1] and in the data set on SK-N-BE(2) [6] was Active. Further, the inhibition result (in the data set on Fibroblast [2]; in the data set on HeLa [5]; in data set [7]) was “inactive” each time. Moreover, the inhibition entry in the data set with Fibroblast [3], with SK-N-BE(2) [4], in the data set with Fibroblast [8], in the data set on HeLa [9] and in the data set with SK-N-BE(2) [10] was “Active” in each case. Besides, the result in the data set on Fibroblast [11] was inactive. For the same compound, in the data set on IB3-1, the Activity result is listed as “Non-Toxic”.

Consider `COCCCCCCCCCN1C[C@@H](O)[C@H](O)[C@@H](O)[C@@H]1CO.Cl`, for which the result in the data set with Fibroblast [1] and in the data set with SK-N-BE(2) [6] was Active. Also, the inhibition entry (in the data set with Fibroblast [2]; with HeLa [5]; in data set [7]) was “inactive” in each case. The inhibition entry with Fibroblast [3], in the data set on SK-N-BE(2) [4], in the data set on Fibroblast [8], in the data set on HeLa [9] and in the data set with SK-N-BE(2) [10] was “Active” throughout. Further, the result in the data set on Fibroblast [11] was inactive. Further, in the data set with IB3-1, the Activity result is “Non-Toxic”.

(Values after ChEMBL document CHEMBL5380783, “N-Substituted l-Iminosugars for the Treatment of Sanfilippo Type B Syndrome” (J Med Chem, 2023).)
